# Key:
# [1] = molecular target: Botulinum neurotoxin type A (Clostridium botulinum (strain Hall / ATCC 3502 / NCTC 13319 / Type A)) (UniProt P0DPI1); test: Inhibition of Clostridium botulinum Hall BoNT/A-mediated paralysis in CD1 mouse phrenic nerve hemidiaphragm assessed as time required to 50% loss of twitch tension at 20 uM measured upto 5 hrs (reference value: 62 mins)
# [2] = molecular target: Botulinum neurotoxin type A (Clostridium botulinum (strain Hall / ATCC 3502 / NCTC 13319 / Type A), UniProt P0DPI1); test: Inhibition of Clostridium botulinum Hall BoNT/A protease activity using Ac-SNKTRIDEANQRATKML-NH2 as substrate after 5 mins by RP-HPLC analysis
# Chain of Botulinum neurotoxin type A (P0DPI1 2-448 limits assumed): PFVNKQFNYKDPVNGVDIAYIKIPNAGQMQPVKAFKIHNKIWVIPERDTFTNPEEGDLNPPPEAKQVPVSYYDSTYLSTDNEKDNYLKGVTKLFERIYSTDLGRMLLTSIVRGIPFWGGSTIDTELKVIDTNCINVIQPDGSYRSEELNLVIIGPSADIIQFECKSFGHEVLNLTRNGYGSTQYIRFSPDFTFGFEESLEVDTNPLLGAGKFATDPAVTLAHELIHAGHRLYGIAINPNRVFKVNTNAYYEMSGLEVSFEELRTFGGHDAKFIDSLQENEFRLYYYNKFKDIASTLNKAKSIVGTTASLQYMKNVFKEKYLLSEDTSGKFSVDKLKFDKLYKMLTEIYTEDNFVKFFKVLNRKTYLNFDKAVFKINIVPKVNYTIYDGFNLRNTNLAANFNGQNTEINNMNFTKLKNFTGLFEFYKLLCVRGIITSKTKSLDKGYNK
# How it was run: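 HPLC-based BoNT/A protease assay; percent inhibition measured at nine compound concentrations, with IC50 derived by curve fitting.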
# [3] = molecular target: Botulinum neurotoxin type A (Clostridium botulinum (strain Hall / ATCC 3502 / NCTC 13319 / Type A)) (UniProt P0DPI1); test: Inhibition of Clostridium botulinum Hall BoNT/A-mediated paralysis in CD1 mouse phrenic nerve hemidiaphragm assessed as time required to 50% loss of twitch tension at 2 uM measured upto 5 hrs (reference value: 62 mins)
# [4] = molecular target: Botulinum neurotoxin type A (Clostridium botulinum (strain Hall / ATCC 3502 / NCTC 13319 / Type A)) (UniProt P0DPI1); test: Inhibition of Clostridium botulinum Hall BoNT/A protease activity using Ac-SNKTRIDEANQRATKML-NH2 as substrate at 20 uM after 5 mins by RP-HPLC analysis
# How it was run: (§1)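 HPLC-based BoNT/A protease assay; single-point percent inhibition of protease activity at 100 or 20 μM compound.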
# [5] = molecular target: Botulinum neurotoxin type A (Clostridium botulinum (strain Hall / ATCC 3502 / NCTC 13319 / Type A)) (UniProt P0DPI1); test: Inhibition of Clostridium botulinum Hall BoNT/A protease activity using Ac-SNKTRIDEANQRATKML-NH2 as substrate at 100 uM after 5 mins by RP-HPLC analysis; how it was run: as §1
# Chain of Botulinum neurotoxin type A (Clostridium botulinum (strain Hall / ATCC 3502 / NCTC 13319 / Type A)) (P0DPI1 2-448 limits assumed): as above
Compound,TIME [1] [h],IC50 [2] [µM],TIME [3] [h],inhibition [4] [%],inhibition [5] [%]
Cc1cc(O)c2c(c1)C(=O)c1c(c(O)cc(O)c1-c1c(O)cc(O)c3c1C(=O)c1cc(C)cc(O)c1C3=O)C2=O [SKYRIN],1.35,31.5,1.07,40.3,74.3
CCOc1ccc(C(Nc2cccnc2)c2cc(Cl)c3cccnc3c2O)cc1 (racemic),5,2.1,5,96.2,98
CCC[C@H]1Cc2cc3c(-c4c(O)cc(O)c5c(O)c6c(cc45)C[C@H](CCC)OC6=O)c(O)cc(O)c3c(O)c2C(=O)O1 [TALARODERXINE A],–,3.7,–,–,–
"CCC[C@H]1Cc2cc3c(-c4c(O)cc(O)c5c(O)c6c(cc45)C[C@H](CCC)OC6=O)c(O)cc(O)c3c(O)c2C(=O)O1 (single isomer, unassigned; atropisomer) [TALARODERXINE A]",–,10.1,–,–,–
"CCC[C@H]1Cc2cc3c(-c4c(O)cc(O)c5c(O)c6c(cc45)C[C@H](CCC)OC6=O)c(O)cc(O)c3c(O)c2C(=O)O1 (single isomer, unassigned; atropisomer)",1.58,–,2.9,67,80.3
C[C@H]1Oc2cc3c(-c4c(O)cc(O)c5c(O)c6c(cc45)O[C@H](C)[C@@H](C)C6=O)c(O)cc(O)c3c(O)c2C(=O)[C@@H]1C [CHAETOCHROMIN A],3.13,24.6,1.73,55,74
CC1CC(=O)c2c(cc3c(-c4c(O)cc(O)c5c(O)c6c(cc45)OC(C)CC6=O)c(O)cc(O)c3c2O)O1 (stereo not drawn) [CEPHALOCHROMIN],0.983,29.2,–,45,72
COC(=O)[C@]12Oc3ccc(-c4ccc5c(c4O)C(=O)C4=C(O)C[C@@H](C)[C@H](O)[C@@]4(C(=O)OC)O5)c(O)c3C(=O)C1=C(O)C[C@@H](C)[C@@H]2O [SECALONIC ACID A],1.12,28.6,–,39.1,64.5
CCC[C@H]1Cc2cc3c(-c4c(O)cc(O)c5c(O)c6c(cc45)C[C@H](CCC)OC6=O)c(O)cc(O)c3c(O)c2C(=O)O1,3.28,–,3.15,85,96

# — ChEMBL document CHEMBL2062470, “Fungal bis-Naphthopyrones as Inhibitors of Botulinum Neurotoxin Serotype A” (ACS Med Chem Lett, 2012)
